Assay results taken from ChEMBL document CHEMBL1687913, “Structure-activity relationship, conformational and biological studies of temporin L analogues” (J Med Chem, 2011).
Converted amounts (≈) assume the structure as drawn. Where a SMILES comes first, the peptide text is derived from it. [ ]: non-standard residue; d: D form. Orn = NCCC[C@H](N)C(=O)O

What was measured:
[1] = tested on: Staphylococcus capitis; experiment: Antibacterial activity against Staphylococcus capitis after 18 to 20 hrs by microbroth dilution method; type: functional
Method in brief: (§1)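 CLSI microbroth dilution, adapted. Mid-log bacteria, 2 × 10^6 CFU/mL in Mueller-Hinton broth, mixed 1:1 with MH broth holding peptide in serial 2-fold dilutions in 20% ethanol (0.75-48 μM). Incubated 18-20 h at 37 °C; growth read as A600. MIC is the lowest concentration giving 100% growth inhibition.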

[2] = tested on: Pseudomonas aeruginosa; experiment: Antibacterial activity against Pseudomonas aeruginosa ATCC 27853 after 18 to 20 hrs by microbroth dilution method; type: functional; method in brief: as §1
[3] = tested on: Staphylococcus epidermidis; experiment: Antibacterial activity against Staphylococcus epidermidis ATCC 12228 after 18 to 20 hrs by microbroth dilution method; type: functional; method in brief: as §1
[4] = tested on: Schizosaccharomyces pombe; experiment: Antifungal activity against Schizosaccharomyces pombe after 18 to 20 hrs by microbroth dilution method; type: functional
Method in brief: (§2)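 Yeasts tested by adapted CLSI microbroth dilution in Winge medium. Peptide given in serial 2-fold dilutions (0.75-48 μM, made in 20% ethanol). Incubation 18-20 h at 30 °C, read at A600. MIC taken as the concentration giving complete (100%) growth inhibition.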

[5] = tested on: Candida albicans; experiment: Antifungal activity against Candida albicans ATCC 10231 after 18 to 20 hrs by microbroth dilution method; type: functional; method in brief: as §2
[6] = tested on: Pseudomonas syringae; experiment: Antibacterial activity against Pseudomonas syringae pv tobaci after 18 to 20 hrs by microbroth dilution method; type: functional; method in brief: as §1
[7] = tested on: Escherichia coli; experiment: Antibacterial activity against Escherichia coli D21 after 18 to 20 hrs by microbroth dilution method; type: functional; method in brief: as §1
[8] = tested on: Enterococcus faecalis; experiment: Antibacterial activity against Enterococcus faecalis ATCC 29212 after 18 to 20 hrs by microbroth dilution method; type: functional; method in brief: as §1
[9] = tested on: Staphylococcus aureus; experiment: Antibacterial activity against Staphylococcus aureus ATCC 25923 after 18 to 20 hrs by microbroth dilution method; type: functional; method in brief: as §1
[10] = Toxicity in human erythrocytes assessed as hemolysis at 3 uM after 40 mins; type: cell-based, Erythrocyte; settings: read-out: Activity
Method in brief: (§3)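 Human red blood cells suspended in 0.9% (w/v) NaCl and incubated 40 min at 37 °C with gentle mixing with serial 2-fold peptide dilutions (peptide predissolved in 20% ethanol). Spun 5 min at 900g; supernatant read at 415 nm. Cells lysed in distilled water set the 100% lysis reference.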

[11] = tested on: Priestia megaterium; experiment: Antibacterial activity against Bacillus megaterium Bm11 after 18 to 20 hrs by microbroth dilution method; type: functional; method in brief: as §1
[12] = tested on: Acinetobacter junii; experiment: Antibacterial activity against […] Acinetobacter junii RT-4 after 18 to 20 hrs by microbroth dilution method; type: functional; method in brief: as §1
[13] = Toxicity in human erythrocytes assessed as hemolysis at 24 uM after 40 mins; type: cell-based, Erythrocyte; settings: read-out: Activity; method in brief: as §3
[14] = tested on: Streptococcus pyogenes; experiment: Antibacterial activity against Streptococcus pyogenes ATCC 21547 after 18 to 20 hrs by microbroth dilution method; type: functional; method in brief: as §1
[15] = tested on: Acinetobacter baumannii; experiment: Antibacterial activity against Acinetobacter baumannii ATCC 19606 after 18 to 20 hrs by microbroth dilution method; type: functional; method in brief: as §1
[16] = Toxicity in human erythrocytes assessed as hemolysis at 1.5 uM after 40 mins; type: cell-based, Erythrocyte; settings: read-out: Activity; method in brief: as §3
[17] = tested on: Staphylococcus aureus; experiment: Antibacterial activity against Staphylococcus aureus Cowan I after 18 to 20 hrs by microbroth dilution method; type: functional; method in brief: as §1
[18] = tested on: Pseudomonas aeruginosa; experiment: Antibacterial activity against Pseudomonas aeruginosa ATCC 15692 after 18 to 20 hrs by microbroth dilution method; type: functional; method in brief: as §1
[19] = Toxicity in human erythrocytes assessed as hemolysis at 6 uM after 40 mins; type: cell-based, Erythrocyte; settings: read-out: Activity; method in brief: as §3
[20] = tested on: Escherichia coli; experiment: Antibacterial activity against Escherichia coli ATCC 25922 after 18 to 20 hrs by microbroth dilution method; type: functional; method in brief: as §1
[21] = tested on: Saccharomyces cerevisiae; experiment: Antifungal activity against Saccharomyces cerevisiae after 18 to 20 hrs by microbroth dilution method; type: functional; method in brief: as §2
[22] = tested on: Yersinia pseudotuberculosis; experiment: Antibacterial activity against Yersinia pseudotuberculosis YPIII after 18 to 20 hrs by microbroth dilution method; type: functional
Method in brief: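 Broth microdilution adapted from CLSI. Mid-log bacteria at 2 × 10^6 CFU/mL in Mueller-Hinton broth were mixed 1:1 with MH broth containing peptide in serial 2-fold dilutions (peptide in 20% ethanol), 0.75-48 μM. Plates were incubated 18-20 h at 37 °C and growth was read as A600. MIC is the concentration giving 100% growth inhibition.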

[23] = Toxicity in human erythrocytes assessed as hemolysis at 12 uM after 40 mins; type: cell-based, Erythrocyte; settings: read-out: Activity; method in brief: as §3

| Structure (SMILES) | MIC [1] | MIC [2] | MIC [3] | MIC [4] | MIC [5] | MIC [6] | MIC [7] | MIC [8] | MIC [9] | hemolysis at 40 min, 3 µM [10] | MIC [11] | MIC [12] | hemolysis at 40 min, 24 µM [13] | MIC [14] | MIC [15] | hemolysis at 40 min, 1.5 µM [16] | MIC [17] | MIC [18] | hemolysis at 40 min, 6 µM [19] | MIC [20] | other results |
| --- | --- | --- | --- | --- | --- | --- | --- | --- | --- | --- | --- | --- | --- | --- | --- | --- | --- | --- | --- | --- | --- |
| CC[C@H](C)[C@H](NC(=O)[C@H](CCCNC(=N)N)NC(=O)CNC(=O)[C@H](CC(C)C)NC(=O)[C@H](Cc1ccccc1)NC(=O)[C@H](CCCCN)NC(=O)[C@H](CO)NC(=O)[C@H](Cc1ccccc1)NC(=O)[C@H](Cc1c[nH]c2ccccc12)NC(=O)[C@H](CCCNC(=N)N)NC(=O)[C@@H](NC(=O)[C@@H](N)Cc1ccccc1)C(C)C)C(=O)N[C@@H](CC(C)C)C(N)=O (H-FVRWFSKFLGRIL-NH2) | 3 µM (≈ 5 µg/mL) | 24 µM (≈ 40 µg/mL) | 3 µM (≈ 5 µg/mL) | 12 µM (≈ 20 µg/mL) | 12 µM (≈ 20 µg/mL) | 6 µM (≈ 10 µg/mL) | 12 µM (≈ 20 µg/mL) | 12 µM (≈ 20 µg/mL) | 6 µM (≈ 10 µg/mL) | 20% | 3 µM (≈ 5 µg/mL) | 3 µM (≈ 5 µg/mL) | 100% | 3 µM (≈ 5 µg/mL) | 6 µM (≈ 10 µg/mL) | 7% | 6 µM (≈ 10 µg/mL) | 12 µM (≈ 20 µg/mL) | 52% | 24 µM (≈ 40 µg/mL) | MIC [21]: 24 µM (≈ 40 µg/mL); MIC [22]: 3 µM (≈ 5 µg/mL); hemolysis at 40 min, 12 µM [23]: 100% |
| CC[C@H](C)[C@H](NC(=O)[C@H](CCCCN)NC(=O)CNC(=O)[C@H](CC(C)C)NC(=O)[C@H](Cc1ccccc1)NC(=O)[C@H](CCCCN)NC(=O)[C@H](CO)NC(=O)[C@H](Cc1ccccc1)NC(=O)[C@H](Cc1c[nH]c2ccccc12)NC(=O)[C@H](CCC(N)=O)NC(=O)[C@@H](NC(=O)[C@@H](N)Cc1ccccc1)C(C)C)C(=O)N[C@@H](CC(C)C)C(N)=O (H-FVQWFSKFLGKIL-NH2) | 6 µM (≈ 9.67 µg/mL) | 48 µM (≈ 77.4 µg/mL) | 6 µM (≈ 9.67 µg/mL) | 6 µM (≈ 9.67 µg/mL) | 12 µM (≈ 19.3 µg/mL) | 24 µM (≈ 38.7 µg/mL) | 24 µM (≈ 38.7 µg/mL) | 12 µM (≈ 19.3 µg/mL) | 6 µM (≈ 9.67 µg/mL) | 5% | 3 µM (≈ 4.84 µg/mL) | 6 µM (≈ 9.67 µg/mL) | 100% | 6 µM (≈ 9.67 µg/mL) | 6 µM (≈ 9.67 µg/mL) | 2.6% | 12 µM (≈ 19.3 µg/mL) | 24 µM (≈ 38.7 µg/mL) | 14% | 12 µM (≈ 19.3 µg/mL) | MIC [21]: 6 µM (≈ 9.67 µg/mL); MIC [22]: 6 µM (≈ 9.67 µg/mL); hemolysis at 40 min, 12 µM [23]: 59% |
| CC[C@H](C)[C@H](NC(=O)[C@H](CCCN)NC(=O)CNC(=O)[C@H](CC(C)C)NC(=O)[C@H](Cc1ccccc1)NC(=O)[C@H](CCCCN)NC(=O)[C@H](CO)NC(=O)[C@H](Cc1ccccc1)NC(=O)[C@H](Cc1c[nH]c2ccccc12)NC(=O)[C@H](CCC(N)=O)NC(=O)[C@@H](NC(=O)[C@@H](N)Cc1ccccc1)C(C)C)C(=O)N[C@@H](CC(C)C)C(N)=O (H-FVQWFSKFLG[Orn]IL-NH2) | 3 µM (≈ 4.79 µg/mL) | 24 µM (≈ 38.4 µg/mL) | 3 µM (≈ 4.79 µg/mL) | 12 µM (≈ 19.2 µg/mL) | 6 µM (≈ 9.59 µg/mL) | 12 µM (≈ 19.2 µg/mL) | 12 µM (≈ 19.2 µg/mL) | 6 µM (≈ 9.59 µg/mL) | 3 µM (≈ 4.79 µg/mL) | 7% | 1.5 µM (≈ 2.4 µg/mL) | 12 µM (≈ 19.2 µg/mL) | 89% | 24 µM (≈ 38.4 µg/mL) | 12 µM (≈ 19.2 µg/mL) | 3% | 1.5 µM (≈ 2.4 µg/mL) | 24 µM (≈ 38.4 µg/mL) | 22% | 12 µM (≈ 19.2 µg/mL) | MIC [21]: 12 µM (≈ 19.2 µg/mL); MIC [22]: 3 µM (≈ 4.79 µg/mL); hemolysis at 40 min, 12 µM [23]: 62% |
